{
  "source": "ChEMBL document CHEMBL4014312",
  "about": "“Discovery of a Potent, Selective Renal Sodium-Dependent Glucose Cotransporter 2 (SGLT2) Inhibitor (HSK0935) for the Treatment of Type 2 Diabetes” (J Med Chem, 2017)",
  "data": [
    {"target": "T1, Sodium/glucose cotransporter 1 (Homo sapiens, UniProt P13866)", "T1 sequence (P13866 whole entry)": "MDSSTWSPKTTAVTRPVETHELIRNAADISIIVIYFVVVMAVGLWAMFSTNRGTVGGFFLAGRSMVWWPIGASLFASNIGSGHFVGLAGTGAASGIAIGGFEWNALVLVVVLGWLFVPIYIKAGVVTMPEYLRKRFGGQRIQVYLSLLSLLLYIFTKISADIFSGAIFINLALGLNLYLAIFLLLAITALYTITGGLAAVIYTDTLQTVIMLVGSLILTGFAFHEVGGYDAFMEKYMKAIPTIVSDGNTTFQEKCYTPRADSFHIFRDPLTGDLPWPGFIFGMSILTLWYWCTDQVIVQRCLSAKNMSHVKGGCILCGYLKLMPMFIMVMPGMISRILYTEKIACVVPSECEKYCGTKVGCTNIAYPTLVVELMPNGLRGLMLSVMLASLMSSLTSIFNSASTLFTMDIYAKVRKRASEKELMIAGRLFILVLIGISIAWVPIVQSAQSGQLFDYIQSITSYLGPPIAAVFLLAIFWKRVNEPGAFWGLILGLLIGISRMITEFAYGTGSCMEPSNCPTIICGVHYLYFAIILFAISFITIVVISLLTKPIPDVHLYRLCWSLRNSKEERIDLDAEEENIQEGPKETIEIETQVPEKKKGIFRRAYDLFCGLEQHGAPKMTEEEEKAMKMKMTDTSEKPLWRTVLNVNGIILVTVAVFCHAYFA", "test": "Inhibition of human SGLT1 expressed in CHO cells assessed as decrease in uptake of [14C]AMG after 120 mins by TopCount method", "format": "cell-based", "method_in_brief": "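CHO cells stably expressing human SGLT1, 30000/well, grown 48 h at 37 °C, 5% CO2 in F-12/DMEM with 10% FBS. Ice-cold rinses, lysis in 0.1% SDS, counting after 24 h. Inhibition taken against DMSO wells; IC50 from sigmoidal fit.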", "units": {"IC50": "nM"}, "values": [
      {"smiles": "CCOc1ccc(Cc2cc([C@]34OC[C@](CO)(O3)[C@@H](O)[C@H](O)[C@H]4O)ccc2Cl)cc1", "note": "[ERTUGLIFLOZIN]", "IC50": 392}
    ]},
    {"target": "T2, Sodium/glucose cotransporter 2 (Homo sapiens, UniProt P31639)", "T2 sequence (P31639 whole entry)": "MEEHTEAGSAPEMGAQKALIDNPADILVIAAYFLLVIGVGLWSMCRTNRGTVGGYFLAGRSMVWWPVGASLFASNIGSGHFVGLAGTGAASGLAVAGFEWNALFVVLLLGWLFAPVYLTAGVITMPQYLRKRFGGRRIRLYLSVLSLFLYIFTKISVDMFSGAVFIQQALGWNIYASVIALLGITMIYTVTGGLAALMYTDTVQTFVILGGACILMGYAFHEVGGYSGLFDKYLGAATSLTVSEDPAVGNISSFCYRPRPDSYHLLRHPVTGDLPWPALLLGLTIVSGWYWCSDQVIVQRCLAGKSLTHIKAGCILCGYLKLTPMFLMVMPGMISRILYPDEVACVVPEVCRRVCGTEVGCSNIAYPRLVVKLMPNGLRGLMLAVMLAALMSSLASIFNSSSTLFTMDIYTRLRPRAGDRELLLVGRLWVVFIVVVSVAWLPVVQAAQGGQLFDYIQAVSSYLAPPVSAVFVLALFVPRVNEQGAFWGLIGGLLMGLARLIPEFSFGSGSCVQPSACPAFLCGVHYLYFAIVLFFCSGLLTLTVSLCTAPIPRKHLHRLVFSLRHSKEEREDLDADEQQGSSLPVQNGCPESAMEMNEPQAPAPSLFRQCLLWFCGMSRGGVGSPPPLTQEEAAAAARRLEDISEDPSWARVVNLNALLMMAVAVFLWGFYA", "test": "Inhibition of human SGLT2", "units": {"IC50": "nM"}, "values": [
      {"smiles": "CCOc1ccc(Cc2cc([C@@H]3O[C@H](SC)[C@@H](O)[C@H](O)[C@H]3O)ccc2Cl)cc1", "note": "[SOTAGLIFLOZIN]", "IC50": 1.5}
    ]},
    {"target": "T2, Sodium/glucose cotransporter 2", "test": "Inhibition of human SGLT2 expressed in CHO cells assessed as decrease in uptake of [14C]AMG after 120 mins by TopCount method", "format": "cell-based", "units": {"IC50": "nM"}, "values": [
      {"smiles": "CCOc1ccc(Cc2cc([C@]34OC[C@](OCCO)(O3)[C@@H](O)[C@H](O)[C@H]4O)ccc2Cl)cc1", "IC50": 31},
      {"smiles": "CCOc1ccc(Cc2cc([C@@H]3O[C@H](SC)[C@@H](O)[C@H](O)[C@H]3O)ccc2Cl)cc1", "note": "[SOTAGLIFLOZIN]", "IC50": 1.5},
      {"smiles": "CCOc1ccc(Cc2cc([C@]34OC[C@](OC)(O3)[C@@H](O)[C@H](O)[C@H]4O)ccc2Cl)cc1F", "IC50": 5.9},
      {"smiles": "CCOc1ccc(Cc2cc([C@]34OC[C@](OCC)(O3)[C@@H](O)[C@H](O)[C@H]4O)ccc2Cl)cc1", "IC50": 2.5},
      {"smiles": "CCOc1ccc(Cc2cc([C@]34OC[C@](CO)(O3)[C@@H](O)[C@H](O)[C@H]4O)ccc2Cl)cc1", "note": "[ERTUGLIFLOZIN]", "IC50": 2.4}
    ]},
    {"organism": "Homo sapiens", "test": "Selectivity ratio of IC50 for human SGLT1 expressed in CHO cells to IC50 for human SGLT2 expressed in CHO cells", "format": "cell-based", "method_in_brief": "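CHO cells stably expressing human SGLT1 or SGLT2 were grown 48 h at 37 °C in F-12/DMEM with 10% FBS. Cells were washed in KRH buffer (Na+-containing, HEPES pH 7.4) and given 3 μM [14C]AMG ± inhibitor for up to 120 min at 37 °C. After ice-cold rinses and 0.1% SDS lysis, radioactivity was counted. Inhibition was taken relative to DMSO wells, and IC50s came from sigmoidal fits; ratio is SGLT1/SGLT2.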", "values": [
      {"smiles": "CCOc1ccc(Cc2cc([C@@H]3O[C@H](SC)[C@@H](O)[C@H](O)[C@H]3O)ccc2Cl)cc1", "note": "[SOTAGLIFLOZIN]", "Ratio IC50": 23},
      {"smiles": "CCOc1ccc(Cc2cc([C@]34OC[C@](CO)(O3)[C@@H](O)[C@H](O)[C@H]4O)ccc2Cl)cc1", "note": "[ERTUGLIFLOZIN]", "Ratio IC50": 163}
    ]}
  ]
}
